Laboratory results as given in ChEMBL document CHEMBL1123985, “Oral absorption of cephalosporin antibiotics. 1. Synthesis, biological properties, and oral bioavailability of 7-(arylacetamido)-3-chloro cephalosporins in animals” (J Med Chem, 1988).
Converted amounts (≈) assume the structure as drawn.

Experiments:
Klebsiella aerogenes = test: Minimum inhibitory concentration against EB17 strain of Enterobacter aerogenes; assay type: functional
[1] = Dose in urine (24-h urine excretion) in female mongrel dogs after oral administration of single 15 mg/kg dose; assay type: ADME, organism-based, Canis lupus familiaris; design: dose 15 mg/kg, route oral; conditions: dog
Method in brief: (§1)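 Female mongrel dogs (n=6), bladder catheter; urine collected at intervals after single 15 mg/kg iv or oral solution dose, frozen; antibiotic activity by disk-plate agar diffusion against E. coli MB 3804 with standards in pH 6.0 buffer; percent of dose recovered in urine.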

[2] = Half-life of the compound; assay type: ADME
Method in brief: (§2)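 Rats, jugular vein cannulated (two per group), test compound iv 20 mg/kg; probenecid 100 mg/kg iv 5 min before in treated groups. Heparinized plasma sampled at 5, 20, 40 min and 1, 2, 3 h, assayed microbiologically (B. subtilis agar well). AUC 0-3 h in μg min/mL; half-life in min.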

[3] = Area under plasma concentration vs time curve observed in Rhesus monkeys after, iv administration of single 30 mg/kg dose; assay type: ADME, organism-based, Macaca mulatta; design: dose 30 mg/kg, route intravenous; conditions: rhesus monkey
Method in brief: (§3)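 Rhesus monkeys, adult males, six animals per compound, each given drug orally and iv; fasted overnight. Single 30 mg/kg solution doses, by nasogastric tube (in water) or saphenous vein (in isotonic lactated Ringer). Plasma sampled at intervals, frozen at -70 °C, antibacterial activity by microbiological assay. AUC in μg min/mL; oral bioavailability from oral vs iv AUC.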

Streptococcus pyogenes [4] = test: Minimum inhibitory concentration against Streptococcus pyogenes C203; assay type: functional
Staphylococcus aureus [5] = test: Minimum inhibitory concentration against X1.1 strain of Staphylococcus aureus; assay type: functional
[6] = Oral bioavailability in Rhesus monkey; assay type: ADME, organism-based, Macaca mulatta; conditions: in vivo; method in brief: as §3
Canis familiaris [7] = test: Area under plasma concentration vs time curve observed in female mongrel dogs after, oral administration of single 15 mg/kg dose; assay type: ADME, organism-based, Canis lupus familiaris; design: dose 15 mg/kg, route oral; conditions: dog, in vivo
Method in brief: (§4)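 Six female mongrel dogs (14-23 kg) fasted overnight, bladder catheterized; single 15 mg/kg solution doses by stomach tube (in water, total 500 mL) or cephalic vein (saline or pH 6.0 NaCl/phosphate/acetate buffer). Plasma sampled at intervals; activity by disk-plate agar diffusion against E. coli MB 3804, standards in dog serum or buffer. AUC μg min/mL, mean ± SEM; BA from iv vs po AUC and urinary recovery.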

[8] = Mean plasma levels in rats at a time 5 min after iv administration of 100 mg/kg of probenecid 5 min prior to test compound; assay type: ADME, organism-based; design: dose 100 mg/kg, route intravenous; conditions: rat, read-out: Plasma levels; method in brief: as §2
Streptococcus pneumoniae [9] = test: Minimum inhibitory concentration against Park strain of Streptococcus pneumoniae
[10] = Oral bioavailability in mouse; assay type: ADME, organism-based; conditions: in vivo
Method in brief: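 Male Cox mice given water and liquid diet overnight; 20 mg/kg in saline (2 mg/mL) sc or orally; urine from collection cages plus bladder contents over 2 h; activity by agar well assay with Bacillus subtilis ATCC 6633. Bioavailability from percent dose excreted in urine after oral vs parenteral dosing.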

[11] = Bioavailability in rat; assay type: ADME, organism-based; conditions: in vivo
Method in brief: (§5)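 Male Wistar rats (200-300 g), jugular-cannulated, upper GI emptied by light cycle; 20 mg/kg in saline (6 mg/mL) sc or orally. Urine collected in wire-bottom cages, assayed by B. subtilis agar well method. Mean ± SD recovery with N and range; bioavailability = oral over mean sc recovery.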

[12] = Mean plasma levels in rats 2 hr after iv administration of 100 mg/kg of probenecid 5 min prior to test compound; assay type: ADME, organism-based; design: dose 100 mg/kg, route intravenous; conditions: rat, read-out: Plasma levels; method in brief: as §2
Staphylococcus aureus [13] = test: Minimum inhibitory concentration against 3055 strain of Staphylococcus aureus
[14] = test system: Staphylococcus epidermidis; test: Minimum inhibitory concentration against 222 strain of Staphylococcus epidermidis; assay type: functional
[15] = Percent of urinary recovery in rats after, sc administration of single 20 mg/kg dose in solution (N,range); assay type: ADME, organism-based; design: dose 20 mg/kg, route subcutaneous; conditions: rat, urine, read-out: Recovery; method in brief: as §5
[16] = Mean plasma levels in rats 20 min after iv administration of 100 mg/kg of probenecid 5 min prior to test compound; assay type: ADME, organism-based; design: dose 100 mg/kg, route intravenous; conditions: rat, read-out: Plasma levels; method in brief: as §2
[17] = Area under plasma concentration vs time curve observed in rats for 0-3 h; assay type: ADME; design: time < 3 hr; conditions: rat; method in brief: as §2
Salmonella = test: Minimum inhibitory concentration against X514 strain of Salmonella; assay type: functional
Streptococcus pyogenes [18] = test: Minimum inhibitory concentration against C203 strain of Streptococcus pyogenes
Streptococcus pneumoniae [19] = test: Minimum inhibitory concentration against park strain of Streptococcus pneumoniae
[20] = Mean plasma levels in rats 1 hr after iv administration of 100 mg/kg of probenecid 5 min prior to test compound; assay type: ADME, organism-based; design: dose 100 mg/kg, route intravenous; conditions: rat, read-out: Plasma levels; method in brief: as §2
[21] = Area under plasma concentration vs time curve observed in Rhesus monkeys after oral administration of single 30 mg/kg dose; assay type: ADME, organism-based, Macaca mulatta; design: dose 30 mg/kg, route oral; conditions: rhesus monkey; method in brief: as §3
[22] = test system: Staphylococcus epidermidis; test: Minimum inhibitory concentration against Epil strain of Staphylococcus epidermidis; assay type: functional
[23] = Mean plasma levels in rats 40 min after iv administration of 100 mg/kg of probenecid 5 min prior to test compound; assay type: ADME, organism-based; design: dose 100 mg/kg, route intravenous; conditions: rat, read-out: Plasma levels; method in brief: as §2
[24] = Minimum inhibitory concentration against N9 strain of Shigella sonnei; assay type: functional
[25] = Mean plasma levels in rats 3h after intravenous administration of 20 mg/kg of compound; assay type: ADME, organism-based; design: dose 20 mg/kg, route intravenous; conditions: rat, read-out: Plasma levels; method in brief: as §2
Canis familiaris [26] = test: Area under plasma concentration vs time curve observed in female mongrel dogs after, iv administration of single 15 mg/kg dose; assay type: ADME, organism-based, Canis lupus familiaris; design: dose 15 mg/kg, route intravenous; conditions: dog, in vivo; method in brief: as §4
[27] = Percent of urinary recovery in rats after, oral administration of single 20 mg/kg dose in solution (N,range); assay type: ADME, organism-based; design: dose 20 mg/kg, route oral; conditions: rat, urine, read-out: Recovery; method in brief: as §5
[28] = Minimum inhibitory concentration against sens CL strain of Haemophilus influenzae; assay type: functional
[29] = Dose in urine (24-h urine excretion) in female mongrel dogs after iv administration of single 15 mg/kg dose; assay type: ADME, organism-based, Canis lupus familiaris; design: dose 15 mg/kg, route intravenous; conditions: dog; method in brief: as §1
[30] = Minimum inhibitory concentration against res 76 strain of Haemophilus influenzae; assay type: functional

## Nc1nc(CC(=O)N[C@@H]2C(=O)N3C(C(=O)O)=C(Cl)CS[C@H]23)cs1
Klebsiella aerogenes
  MIC: 8 µg/mL (≈ 21.3 µM)
[1]
  dose excreted: 10%
[2]
  half-life: 23.5 min
[3]
  AUC: 50300 ng·h/mL
Streptococcus pyogenes [4]
  MIC: 0.125 µg/mL (≈ 0.333 µM)
Staphylococcus aureus [5]
  MIC: 2 µg/mL (≈ 5.34 µM)
[6]
  bioavailability: 4.2%
Canis familiaris [7]
  AUC: 9330 ng·h/mL
[8]
  concentration at 5 min: 57500 ng/mL
Streptococcus pneumoniae [9]
  MIC: 0.25 µg/mL (≈ 0.667 µM)
[10]
  bioavailability: 64%
[11]
  bioavailability: 19.2%
[12]
  concentration at 2 h: 1800 ng/mL
Staphylococcus aureus [13]
  MIC: 1 µg/mL (≈ 2.67 µM)
[14]
  MIC: 2 µg/mL (≈ 5.34 µM)
[15]
  dose excreted: 84.3%
[16]
  concentration at 20 min: 32000 ng/mL
[17]
  AUC at 3 h: 35400 ng·h/mL
Salmonella
  MIC: 0.25 µg/mL (≈ 0.667 µM)
Streptococcus pyogenes [18]
  MIC: 0.25 µg/mL (≈ 0.667 µM)
Streptococcus pneumoniae [19]
  MIC: 0.5 µg/mL (≈ 1.33 µM)
[20]
  concentration at 1 h: 9800 ng/mL
[21]
  AUC: 2170 ng·h/mL
[22]
  MIC: 8 µg/mL (≈ 21.3 µM)
[23]
  concentration at 40 min: 15600 ng/mL
[24]
  MIC: 4 µg/mL (≈ 10.7 µM)
[25]
  concentration at 3 h: < 1300 ng/mL
Canis familiaris [26]
  AUC: 33200 ng·h/mL
[27]
  dose excreted: 16.2%
[28]
  MIC: 1 µg/mL (≈ 2.67 µM)
[29]
  dose excreted: 36%
[30]
  MIC: 1 µg/mL (≈ 2.67 µM)
